Consider four compounds from paper PMC10073267 (Journal of peptide science : an official publication of the …, 2023).

The nature of the data set: Octanol–water partitioning in the presence of sodium dodecanoate. Conditions: mean ± SD; octanol–water partitioning with sodium dodecanoate (2.5 equiv); D2O. Format: physicochemical. The essentials:
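Test compound dissolved in D2O as 0.02 M stock, mixed with equal volume of octanol, with or without sodium dodecanoate (2.5 equiv), triplicate tubes each. Vortexed 30 s, centrifuged 15 min, ambient ~22 °C. Aqueous-layer NMR integrations pre- and post-wash compared. Partitioning taken as difference between octanol-only and octanol + lipid washes, averaged over three replicates.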
`CC(=O)N[C@@H](CCCN=C(N)N)C(N)=O` [1·H^+, Ac-Arg-NH2]: the “Percent in Aqueous Layer” value stood at 30.4 ± 1.5%.

As for `CC(=O)N[C@@H](CCCNC(=N)N)C(=O)N(C)C` [3·H^+, Ac-Arg-NMe2], the “Percent in Aqueous Layer” value was 18.3 ± 0.7%. As for `CNC(=O)[C@H](CCCNC(=N)N)NC(C)=O` [2·H^+, Ac-Arg-NHMe], the “Percent in Aqueous Layer” value is recorded as 19.8 ± 0.1%. The value for `CC(=O)N(C)C(CCCN=C(N)N)C(=O)N(C)C` (stereo not shown) [4·H^+, Ac-(N-Me)Arg-NMe2] was 12.7 ± 1.6%.
